Screening results deposited in PubChem by Broad Institute.
F508del corr – correctors of CFTR F508del function in bronchial epithelial cells; CFBE cells, YFP halide quenching; stimulated with forskolin plus potentiator P3; % fluorescence drop versus neutral controls; activity (quench increase), % at 7.58 µM; 350,000 compounds, 0.36% hits; AID 720511;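 active = mean added fluorescence quench of at least 8% versus neutral control, with both replicates also reaching 8%; inconclusive = only one of the mean or replicate conditions met; inactive = mean below 8% and not both replicates reaching 8%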;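 also: cells transiently co-express mutant CFTR-F508del with the halide-sensitive YFP; corrector assay measuring rescue of mutant channel to the surface after 24 h compound exposure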
HIV Env fusion – inhibitors of HIV Env-mediated cell fusion | 360,000 compounds, 1.1% hits | inhibition, % at 12.3 µM | HeLa-JRFL Env/CEM21 cell fusion, luciferase;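 active = mean replicate inhibition score of at least 50 and every replicate individually at or above 50; inconclusive = only one of the two criteria met; inactive = mean below 50 and not all replicates reaching 50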;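 also: 0% = plate neutral controls and 100% = maraviroc near 300 nM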
PGC1a acetyl inh – PGC1a acetylation modulation, inhibitor mode; U2OS PGC1a acetylation, AlphaScreen anti-acetyl-lysine; with virally co-expressed GCN5 acetyltransferase; inhibition, % at 15.6 µM; 350,000 compounds, 0.17% hits;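 active = every replicate shows inhibition of at least 40%; inconclusive = mean inhibition at least 40% but some replicate below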;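 also: 0% = neutral control wells and 100% = positive control wells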
EWS-Fli block – inhibitors of EWS/Fli oncoprotein transcriptional activity. A673 NR0B1-luciferase reporter, viability-normalised. inhibition, % at 12.6 µM. 350,000 compounds, 0.67% hits. AID 651661;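 active = mean inhibition of at least 50% after viability correction, with every replicate also passing that limit; inconclusive = mean reaches 50% but only one of two replicates passes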;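 also: firefly luciferase signal divided by Alamar Blue viability fluorescence both relative to DMSO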
PAX8 reporter – lowers PAX8-driven luciferase in RMG-I cells; RMG-I TPO-luciferase reporter, SteadyGlo, 24 h; inhibition, % at 12.6 µM; 360,000 compounds, 1.2% hits; AID 652154;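 active = mean replicate inhibition at least 60% with every replicate also reaching 60%; inconclusive = only one of the two criteria is met; inactive = mean below 60% and not all replicates reaching 60%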;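 also: luciferase light reporting Pax8 driven TPO promoter activity; plate controls were median of neutral control wells for no effect and mitoxantrone controls for full effect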
FN deposition inh – fibronectin deposition inhibition; AH1F fibroblasts, Alexa488-fibronectin deposition fluorescence, overnight; inhibition, % at 12.6 µM; 350,000 compounds, 0.086% hits; AID 743247;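 active = mean inhibition across replicates of 30% or more, regardless of how many single replicates reach that level; inconclusive = mean under 30% yet at least half of replicates reach 30%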;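 also: positive control wells lacked labelled fibronectin entirely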
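Test system: AH1F fibroblast monolayer depositing Alexa488-labelled fibronectin into matrix. Input: 10000 cells per well. Technique: fluorescence, ex 485 nm, em 525 nm. Buffer or medium: DMEM plus 2% serum, read in PBS. Timing: 1 h cell adhesion before compound, then overnight fibronectin incubation. Compound: single dose, pinned. Read-out basis: inhibition from reduced deposited-fibronectin fluorescence.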
* hit, by the source's call; [ ] = another dose, or the depositor's remark. Rows were chosen to be rich in hits. Some 2.3% of all compounds tested hit in one or more screens of this group.

`Cc1ccc(-n2ncc3c(NCc4cccnc4)ncnc32)c(C)c1` gave HIV Env fusion 58*, PAX8 reporter 3 and FN deposition inh -12.
Screening CC(=O)N[C@@H]1CC[C@@H](CCNC(=O)Nc2ccc(C(F)(F)F)cc2)O[C@@H]1CO returned F508del corr 1, HIV Env fusion 9[16.7 µM], PGC1a acetyl inh -16, EWS-Fli block -8, PAX8 reporter 9 and FN deposition inh -6.
Screening CC(=O)Nc1ccc(NC(=O)c2nc(S(=O)(=O)Cc3cccc(C)c3)ncc2Cl)cc1 returned F508del corr 7, HIV Env fusion -22, EWS-Fli block 61*, PAX8 reporter 91* and FN deposition inh 18.
Screening C[C@@H]1CCCCO[C@@H](CN(C)C(=O)Nc2ccc3c(c2)OCO3)[C@@H](C)CN([C@@H](C)CO)C(=O)c2cc(NC(=O)c3ccccc3)ccc2O1 returned F508del corr 2, HIV Env fusion -7[16.7 µM], PGC1a acetyl inh 1 and EWS-Fli block -2.
CNC[C@H]1Oc2ccc(NC(=O)NC(C)C)cc2C(=O)N(C)C[C@H]1C was read as FN deposition inh 2.
O=C1C=C(c2ccc(F)cc2OCc2ccccc2)C[C@@H](c2ccc(Cl)cc2)C1 was read as F508del corr 2, HIV Env fusion 76*, PGC1a acetyl inh -1, EWS-Fli block 18, PAX8 reporter 15 and FN deposition inh -6.
For COc1ccc(/C=N/NC(=O)c2ccc(CN3C(=O)c4cccc5cccc3c45)cc2)cc1O the results were F508del corr -1, HIV Env fusion -3, EWS-Fli block 36, PAX8 reporter 21 and FN deposition inh -7.
CCCC(O)(CCC)C(=O)NN(C(=O)CCl)c1ccccc1 was read as F508del corr 1, HIV Env fusion 85*, EWS-Fli block -2, PAX8 reporter -7 and FN deposition inh -3.
Screening O=C(CN(Cc1ccccc1)S(=O)(=O)c1cccc(C(F)(F)F)c1)NC1CCCCC1 returned HIV Env fusion 63*, PAX8 reporter 2 and FN deposition inh -5.
For c1ccc(N2CCN(c3ccccc3)C2c2cccnc2)cc1 the results were PGC1a acetyl inh -5.
Screening CNC(=O)C[C@@H]1CC[C@@H]2[C@H](COC[C@@H](O)CN2C(=O)Nc2ccc3c(c2)OCO3)O1 returned F508del corr -2, PGC1a acetyl inh 3 and FN deposition inh -16.
C=CC[C@H](CC(=O)N(CCO)Cc1ccccc1)C(=O)N[C@@H](COC(=O)[C@H](CC=C)CC(=O)OC(C)(C)C)Cc1c[nH]c2ccccc12 was read as F508del corr -4, HIV Env fusion -43, EWS-Fli block 3, PAX8 reporter 103* and FN deposition inh 1.
`C[C@H](CO)N1C[C@H](C)[C@@H](CN(C)S(=O)(=O)c2cccs2)OCCCC[C@H](C)Oc2ccc(NC(=O)CCCN(C)C)cc2C1=O` gave F508del corr -2, HIV Env fusion -90[16.7 µM], PGC1a acetyl inh 0 and EWS-Fli block 1.
Screening Cc1cc(C)n(-c2nc(NCCN(C)C)c3c4c(sc3n2)CCCC4)n1 returned F508del corr -5, HIV Env fusion -35, EWS-Fli block 19, PAX8 reporter 97* and FN deposition inh 29.
`C[C@@H]1CN([C@@H](C)CO)S(=O)(=O)c2ccc(C3=CCCC3)cc2O[C@@H]1CN(C)C(=O)C1CCOCC1` gave F508del corr 0, HIV Env fusion 70*[16.7 µM], PGC1a acetyl inh -12, EWS-Fli block -7, PAX8 reporter -14 and FN deposition inh -1.
For Cc1cc(C)c(S(=O)(=O)N2CCCCC2)cc1N(C)S(=O)(=O)c1ccc(Cl)cc1 the results were HIV Env fusion 95*, PGC1a acetyl inh 7, PAX8 reporter 23 and FN deposition inh -12.
Screening Cc1ccc(-c2csc3ncn(CC#N)c(=O)c23)cc1C returned F508del corr 10*, HIV Env fusion -72, PGC1a acetyl inh -12, EWS-Fli block 0, PAX8 reporter 9 and FN deposition inh -3.
For COc1ccc(NC(=O)CC2C(=O)N(c3ccccc3)C(=O)N2CCc2cccs2)cc1 (stereo not drawn) the results were F508del corr -1, EWS-Fli block 0, PAX8 reporter 68* and FN deposition inh 2.
CNC[C@H]1Oc2ccc(N(C)C)cc2C(=O)N(C)C[C@H]1C was read as FN deposition inh 7.
`CCOc1nc(-c2ccc(Cl)cc2Cl)ccc1C#N` gave HIV Env fusion 47, PGC1a acetyl inh -4 and FN deposition inh 8.
O=C(CCc1nc(-c2ccccc2F)no1)Nc1cccnc1 was read as F508del corr 0, HIV Env fusion 59* and PAX8 reporter -11.
Screening C[C@H]1CN([C@@H](C)CO)C(=O)Cc2cc(NC(=O)C3CCCCC3)ccc2O[C@H]1CN(C)S(=O)(=O)c1ccc(Cl)cc1 returned F508del corr -3, HIV Env fusion 74*[16.7 µM], PGC1a acetyl inh -8 and EWS-Fli block 4.
Cc1ccc(S(=O)(=O)N(C)C[C@@H]2OCCCC[C@H](C)Oc3ccc(NS(=O)(=O)c4cccs4)cc3C(=O)N([C@@H](C)CO)C[C@H]2C)cc1 was read as F508del corr -2, HIV Env fusion -52[16.7 µM], PGC1a acetyl inh 6, EWS-Fli block -3, PAX8 reporter 16 and FN deposition inh -3.
`COCC(=O)Nc1ccc2c(c1)[C@H]1C[C@@H](CC(=O)NCc3cccc(F)c3)O[C@H](CO)[C@H]1O2` gave F508del corr -3, HIV Env fusion 4[16.7 µM], PGC1a acetyl inh 4, EWS-Fli block -1, PAX8 reporter 1 and FN deposition inh 0.
`COCC(C)n1c(C)cc(C(=O)COC(=O)c2cccn2C)c1C` (stereo not drawn) gave F508del corr 4, HIV Env fusion -2, PGC1a acetyl inh -8, EWS-Fli block 61*, PAX8 reporter -1 and FN deposition inh -3.
`Cc1ccc(S(=O)(=O)N[C@H]2C=C[C@@H](CC(=O)NCCN3CCCCC3)O[C@H]2CO)cc1` gave F508del corr -1, HIV Env fusion -19[16.7 µM], PGC1a acetyl inh 105*, EWS-Fli block -7 and PAX8 reporter 5.
